Data on four molecules can be found in ChEMBL document CHEMBL2073862, “Localization of organic anion transporting polypeptides in the rat and human ciliary body epithelium” (Exp Eye Res, 2005).

The target in data set [1] is T1, Solute carrier organic anion transporter family member 1C1 (Homo sapiens, UniProt Q9NYB5).
T1 sequence (Q9NYB5 whole entry): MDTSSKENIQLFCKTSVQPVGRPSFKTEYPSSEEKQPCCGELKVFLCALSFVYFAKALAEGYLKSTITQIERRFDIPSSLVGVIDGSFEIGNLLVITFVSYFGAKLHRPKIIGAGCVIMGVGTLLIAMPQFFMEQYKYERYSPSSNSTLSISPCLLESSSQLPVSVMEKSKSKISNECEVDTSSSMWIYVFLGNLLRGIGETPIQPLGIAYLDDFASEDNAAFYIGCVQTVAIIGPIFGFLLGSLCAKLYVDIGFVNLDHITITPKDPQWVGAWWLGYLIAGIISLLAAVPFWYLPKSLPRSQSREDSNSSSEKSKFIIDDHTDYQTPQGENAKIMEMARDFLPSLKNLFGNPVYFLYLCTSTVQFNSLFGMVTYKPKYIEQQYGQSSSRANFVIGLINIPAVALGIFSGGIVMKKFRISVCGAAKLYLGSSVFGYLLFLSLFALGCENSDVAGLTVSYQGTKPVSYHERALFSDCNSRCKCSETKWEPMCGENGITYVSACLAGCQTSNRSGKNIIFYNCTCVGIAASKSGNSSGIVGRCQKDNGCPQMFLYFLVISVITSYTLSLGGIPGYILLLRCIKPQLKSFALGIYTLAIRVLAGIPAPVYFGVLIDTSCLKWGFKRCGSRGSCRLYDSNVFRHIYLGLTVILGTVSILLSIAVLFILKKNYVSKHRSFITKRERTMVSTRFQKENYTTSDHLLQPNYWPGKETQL
The data set is described as follows: (§1) TP_TRANSPORTER: uptake in Xenopus laevis oocytes. The settings on record: oocyte. It counts as functional, cell-based. The gist of the method:
(§2)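 Oocytes were injected with 5 ng of cRNA for human OATP1A2, 1C1, 2B1, 3A1 or 4A1, or with water, then cultured 3 days. Radioactivity was counted by scintillation, water-injected uptake was subtracted, and Km came from nonlinear regression of 12–15 oocytes.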

The target of data set [2] is T2, Solute carrier organic anion transporter family member 2B1 (Homo sapiens, UniProt O94956).
T2 sequence (O94956 whole entry): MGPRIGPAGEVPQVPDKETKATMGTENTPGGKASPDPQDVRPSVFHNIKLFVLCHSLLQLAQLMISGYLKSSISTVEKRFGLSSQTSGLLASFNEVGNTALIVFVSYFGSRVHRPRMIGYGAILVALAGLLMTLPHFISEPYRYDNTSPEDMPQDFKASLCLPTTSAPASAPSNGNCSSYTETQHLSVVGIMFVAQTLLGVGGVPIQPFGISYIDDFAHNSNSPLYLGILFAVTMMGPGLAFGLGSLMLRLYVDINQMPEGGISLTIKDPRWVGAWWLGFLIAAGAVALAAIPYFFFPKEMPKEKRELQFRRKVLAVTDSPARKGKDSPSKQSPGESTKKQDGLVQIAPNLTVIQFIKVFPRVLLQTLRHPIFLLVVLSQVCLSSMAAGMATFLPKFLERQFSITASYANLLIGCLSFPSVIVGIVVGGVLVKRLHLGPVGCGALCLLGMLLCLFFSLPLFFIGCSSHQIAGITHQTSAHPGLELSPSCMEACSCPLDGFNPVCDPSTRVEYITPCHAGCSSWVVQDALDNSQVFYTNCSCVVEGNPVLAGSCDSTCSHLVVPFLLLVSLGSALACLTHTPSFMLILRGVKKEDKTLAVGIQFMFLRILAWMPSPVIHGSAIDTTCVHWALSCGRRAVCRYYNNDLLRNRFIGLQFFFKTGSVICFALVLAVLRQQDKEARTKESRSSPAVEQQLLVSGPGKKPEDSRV
The data set is described as §1. In kind it is functional, cell-based. The following applies: oocyte. The gist of the method:
as §2

The target in data set [3] is T3, Solute carrier organic anion transporter family member 3A1 (Homo sapiens, UniProt Q9UIG8).
T3 sequence (Q9UIG8 whole entry): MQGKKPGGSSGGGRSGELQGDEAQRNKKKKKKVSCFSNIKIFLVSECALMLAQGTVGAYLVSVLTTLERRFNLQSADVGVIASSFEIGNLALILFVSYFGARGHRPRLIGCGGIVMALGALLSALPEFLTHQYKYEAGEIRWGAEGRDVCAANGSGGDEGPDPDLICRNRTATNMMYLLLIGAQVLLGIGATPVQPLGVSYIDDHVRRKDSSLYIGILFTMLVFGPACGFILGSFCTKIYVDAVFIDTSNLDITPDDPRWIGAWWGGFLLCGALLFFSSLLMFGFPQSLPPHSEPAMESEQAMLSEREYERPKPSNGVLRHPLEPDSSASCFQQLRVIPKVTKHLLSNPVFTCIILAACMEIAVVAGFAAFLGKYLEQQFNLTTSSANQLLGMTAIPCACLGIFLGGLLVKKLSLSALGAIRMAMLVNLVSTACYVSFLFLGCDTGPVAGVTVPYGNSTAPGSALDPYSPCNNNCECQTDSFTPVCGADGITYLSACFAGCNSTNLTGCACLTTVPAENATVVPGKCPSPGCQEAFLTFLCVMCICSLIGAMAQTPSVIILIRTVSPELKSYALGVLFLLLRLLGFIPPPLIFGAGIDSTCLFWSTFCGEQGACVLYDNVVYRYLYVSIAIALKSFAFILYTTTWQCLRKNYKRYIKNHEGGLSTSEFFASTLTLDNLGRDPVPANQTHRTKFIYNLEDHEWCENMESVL
Described as §1. It counts as functional, cell-based. The following applies: oocyte. Put shortly: as §2

For data set [4], the target named is T4, Solute carrier organic anion transporter family member 4A1 (Homo sapiens, UniProt Q96BD0).
T4 sequence (Q96BD0 whole entry): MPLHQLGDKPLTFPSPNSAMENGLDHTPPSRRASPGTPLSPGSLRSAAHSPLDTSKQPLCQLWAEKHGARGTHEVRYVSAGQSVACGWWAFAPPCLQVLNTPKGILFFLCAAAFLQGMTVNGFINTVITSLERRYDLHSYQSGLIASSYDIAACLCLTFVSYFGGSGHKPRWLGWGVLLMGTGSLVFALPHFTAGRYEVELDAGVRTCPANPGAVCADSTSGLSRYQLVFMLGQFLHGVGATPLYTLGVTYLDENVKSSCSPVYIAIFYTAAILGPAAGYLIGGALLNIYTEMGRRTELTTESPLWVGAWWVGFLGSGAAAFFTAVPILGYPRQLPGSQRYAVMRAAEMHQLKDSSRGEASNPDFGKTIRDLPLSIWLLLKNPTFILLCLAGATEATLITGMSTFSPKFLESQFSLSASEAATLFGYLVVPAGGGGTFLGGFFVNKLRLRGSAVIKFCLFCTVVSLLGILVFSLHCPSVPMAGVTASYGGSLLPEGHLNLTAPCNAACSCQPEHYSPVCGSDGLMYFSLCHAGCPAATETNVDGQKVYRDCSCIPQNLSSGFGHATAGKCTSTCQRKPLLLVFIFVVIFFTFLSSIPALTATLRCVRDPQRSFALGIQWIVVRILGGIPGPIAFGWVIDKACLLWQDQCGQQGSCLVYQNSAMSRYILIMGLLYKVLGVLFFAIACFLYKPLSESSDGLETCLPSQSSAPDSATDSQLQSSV
The data set is described as §1. In kind it is functional, cell-based. The settings on record: oocyte. The gist of the method: as §2

For data set [5], the target named is T5, Solute carrier organic anion transporter family member 1A2 (Homo sapiens, UniProt P46721).
T5 sequence (P46721 whole entry): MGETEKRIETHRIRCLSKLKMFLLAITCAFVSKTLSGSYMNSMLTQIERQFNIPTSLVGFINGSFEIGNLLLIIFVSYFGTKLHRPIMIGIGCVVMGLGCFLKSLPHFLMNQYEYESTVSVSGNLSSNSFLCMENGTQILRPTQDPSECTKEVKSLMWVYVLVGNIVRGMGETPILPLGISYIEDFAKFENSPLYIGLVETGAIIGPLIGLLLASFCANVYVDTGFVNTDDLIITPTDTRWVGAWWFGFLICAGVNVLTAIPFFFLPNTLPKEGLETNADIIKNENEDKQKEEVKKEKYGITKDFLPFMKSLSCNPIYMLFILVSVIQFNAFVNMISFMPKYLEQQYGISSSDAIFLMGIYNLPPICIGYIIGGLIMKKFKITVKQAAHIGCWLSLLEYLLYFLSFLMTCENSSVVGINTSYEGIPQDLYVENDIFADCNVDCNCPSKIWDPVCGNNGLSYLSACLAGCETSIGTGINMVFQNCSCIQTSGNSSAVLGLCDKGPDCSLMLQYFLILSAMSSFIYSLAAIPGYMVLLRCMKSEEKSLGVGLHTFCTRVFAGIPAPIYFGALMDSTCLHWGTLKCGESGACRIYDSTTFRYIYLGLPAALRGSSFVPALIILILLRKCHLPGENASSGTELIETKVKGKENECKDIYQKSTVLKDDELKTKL
Described as §1. In kind it is functional, cell-based, Oocyte. Put shortly:
as §2

Substrate in data set [6]: CCCCCCCC(=O)CC[C@@H]1[C@@H](C/C=C\CCCC(=O)O)[C@@H](O)C[C@H]1O
The data set is described as §1. It counts as functional, cell-based, Oocyte. The gist of the method:
as §2

Turning to `CCCCCCCC(=O)CC[C@@H]1[C@@H](C/C=C\CCCC(=O)OC(C)C)[C@@H](O)C[C@H]1O` [UNOPROSTONE ISOPROPYL], the Activity result in data set [1], in data set [2], in data set [3], in data set [4] and in data set [5] (oocyte) was “is not a substrate [(-)]” each time.
As for `CCCCCCCC(=O)CC[C@@H]1[C@@H](C/C=C\CCCC(=O)O)[C@@H](O)C[C@H]1O` [UNOPROSTONE], the Activity result in data set [1] and in data set [3] was “is not a substrate [(-)]” each time. The Michaelis-Menten constant (Km) (commonly the concentration of substrate that gives half-maximal velocity) in data set [5] (Xenopus laevis oocytes) was 93 µM.

B1: Solute carrier organic anion transporter family member 2B1 (Homo sapiens) (protein)
chain: MGPRIGPAGEVPQVPDKETKATMGTENTPGGKASPDPQDVRPSVFHNIKLFVLCHSLLQLAQLMISGYLKSSISTVEKRFGLSSQTSGLLASFNEVGNTALIVFVSYFGSRVHRPRMIGYGAILVALAGLLMTLPHFISEPYRYDNTSPEDMPQDFKASLCLPTTSAPASAPSNGNCSSYTETQHLSVVGIMFVAQTLLGVGGVPIQPFGISYIDDFAHNSNSPLYLGILFAVTMMGPGLAFGLGSLMLRLYVDINQMPEGGISLTIKDPRWVGAWWLGFLIAAGAVALAAIPYFFFPKEMPKEKRELQFRRKVLAVTDSPARKGKDSPSKQSPGESTKKQDGLVQIAPNLTVIQFIKVFPRVLLQTLRHPIFLLVVLSQVCLSSMAAGMATFLPKFLERQFSITASYANLLIGCLSFPSVIVGIVVGGVLVKRLHLGPVGCGALCLLGMLLCLFFSLPLFFIGCSSHQIAGITHQTSAHPGLELSPSCMEACSCPLDGFNPVCDPSTRVEYITPCHAGCSSWVVQDALDNSQVFYTNCSCVVEGNPVLAGSCDSTCSHLVVPFLLLVSLGSALACLTHTPSFMLILRGVKKEDKTLAVGIQFMFLRILAWMPSPVIHGSAIDTTCVHWALSCGRRAVCRYYNNDLLRNRFIGLQFFFKTGSVICFALVLAVLRQQDKEARTKESRSSPAVEQQLLVSGPGKKPEDSRV
For B1, in data set [6], the Km stood at 91 µM.

B2: Solute carrier organic anion transporter family member 4A1 (Homo sapiens) (protein)
chain: MPLHQLGDKPLTFPSPNSAMENGLDHTPPSRRASPGTPLSPGSLRSAAHSPLDTSKQPLCQLWAEKHGARGTHEVRYVSAGQSVACGWWAFAPPCLQVLNTPKGILFFLCAAAFLQGMTVNGFINTVITSLERRYDLHSYQSGLIASSYDIAACLCLTFVSYFGGSGHKPRWLGWGVLLMGTGSLVFALPHFTAGRYEVELDAGVRTCPANPGAVCADSTSGLSRYQLVFMLGQFLHGVGATPLYTLGVTYLDENVKSSCSPVYIAIFYTAAILGPAAGYLIGGALLNIYTEMGRRTELTTESPLWVGAWWVGFLGSGAAAFFTAVPILGYPRQLPGSQRYAVMRAAEMHQLKDSSRGEASNPDFGKTIRDLPLSIWLLLKNPTFILLCLAGATEATLITGMSTFSPKFLESQFSLSASEAATLFGYLVVPAGGGGTFLGGFFVNKLRLRGSAVIKFCLFCTVVSLLGILVFSLHCPSVPMAGVTASYGGSLLPEGHLNLTAPCNAACSCQPEHYSPVCGSDGLMYFSLCHAGCPAATETNVDGQKVYRDCSCIPQNLSSGFGHATAGKCTSTCQRKPLLLVFIFVVIFFTFLSSIPALTATLRCVRDPQRSFALGIQWIVVRILGGIPGPIAFGWVIDKACLLWQDQCGQQGSCLVYQNSAMSRYILIMGLLYKVLGVLFFAIACFLYKPLSESSDGLETCLPSQSSAPDSATDSQLQSSV
Regarding B2, the Km in data set [6] was 132 µM.
